Results on 12 molecules are retold here after ChEMBL document CHEMBL1127544, “A new series of photoactivatable and iodinatable linear vasopressin antagonists” (J Med Chem, 1994).

The target in assay [1] is T1, Vasopressin V1a receptor (Rattus norvegicus, UniProt P30560). The assay can be described thus: Inhibition constant for V1a receptor of rat liver membrane. In short, it runs like this: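 Competition binding on rat liver membranes (male rat), 5 or 10 μg/assay, 45 min at 30 °C in the dark. Unlabeled peptide 10^-11 to 10^-7 or 10^-6 M against 60 pM [125I]Phaa-D-Tyr(Me)-Phe-Gln-Asn-Arg-Pro-Arg-Tyr-NH2. Nonspecific binding with 1 μM vasopressin. Separation by GF/C filtration. Ki = IC50 × Kd/(Kd + [tracer]), tracer Kd 0.06 nM. Triplicates.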
T1 sequence (P30560 whole entry): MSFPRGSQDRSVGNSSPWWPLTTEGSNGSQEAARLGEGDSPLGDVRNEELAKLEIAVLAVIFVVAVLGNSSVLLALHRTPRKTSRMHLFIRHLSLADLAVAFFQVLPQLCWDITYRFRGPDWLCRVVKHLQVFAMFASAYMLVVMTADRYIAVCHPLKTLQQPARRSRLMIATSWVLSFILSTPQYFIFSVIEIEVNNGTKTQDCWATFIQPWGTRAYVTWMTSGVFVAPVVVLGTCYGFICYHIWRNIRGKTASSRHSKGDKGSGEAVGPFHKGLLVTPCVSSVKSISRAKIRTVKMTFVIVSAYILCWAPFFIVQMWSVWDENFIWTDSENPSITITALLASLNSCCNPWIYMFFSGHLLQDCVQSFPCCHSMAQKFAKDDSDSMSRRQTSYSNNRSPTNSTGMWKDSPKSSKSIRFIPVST

Another assay deals with T2, Oxytocin receptor (Rattus norvegicus, UniProt P70536).
T2 sequence (P70536 whole entry): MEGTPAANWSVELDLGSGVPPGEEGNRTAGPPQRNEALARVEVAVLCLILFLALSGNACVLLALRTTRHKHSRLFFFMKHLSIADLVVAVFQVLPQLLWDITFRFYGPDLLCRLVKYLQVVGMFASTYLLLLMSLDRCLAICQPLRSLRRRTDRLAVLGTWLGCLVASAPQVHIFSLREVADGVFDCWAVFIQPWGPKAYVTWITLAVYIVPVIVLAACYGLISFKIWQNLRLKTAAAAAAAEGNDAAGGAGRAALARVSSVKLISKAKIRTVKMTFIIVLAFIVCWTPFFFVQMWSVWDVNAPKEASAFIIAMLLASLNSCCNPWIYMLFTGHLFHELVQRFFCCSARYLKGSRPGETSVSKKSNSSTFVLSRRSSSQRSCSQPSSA
The assay can be described thus: Tested for inhibition constant at OT receptor of rat mammary glands. An outline of the steps: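 Rat mammary gland membranes (female rat), 2 or 5 μg/assay, 45 min at 30 °C in 50 mM Tris-HCl pH 7.4, 5 mM MgCl2, 1 mg/mL BSA. Competition against 60 pM [125I]d(CH2)5[Tyr(Me)2,Thr4,Orn8,Tyr-NH2 9]VT. Nonspecific binding with 1 μM oxytocin. Filtration over GF/C. Triplicate determinations.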

Assay [2] deals with T1, Vasopressin V1a receptor. In words: Tested for dissociation constant at V1a receptor of rat liver membrane. An outline of the steps:
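Saturation binding of the 125I-labeled azido analogues on rat liver membranes (5 μg), rising labeled-ligand concentrations, run as the competition protocol (45 min, 30 °C, Tris-HCl pH 7.4, MgCl2, BSA, filtration). Nonspecific binding with 250-fold excess of the matching unlabeled analogue. Kd from Scatchard plot. Triplicate values, three independent experiments.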

In another assay the target is Vasopressin V2 receptor (Rattus norvegicus, UniProt Q00788). The assay can be described thus: Tested for inhibition constant at V2 receptor of rat kidney membrane. An outline of the steps: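 Rat renal medullary membranes (male rat, freshly prepared), 28.5 μg/assay, 45 min at 30 °C in 50 mM Tris-HCl pH 7.4, 5 mM MgCl2, 1 mg/mL BSA. Competition against 10^-9 M [3H]AVP. Nonspecific binding with 1 μM vasopressin. Filtration over GF/C. Triplicate determinations.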
Vasopressin V2 receptor, sequence (Q00788 whole entry): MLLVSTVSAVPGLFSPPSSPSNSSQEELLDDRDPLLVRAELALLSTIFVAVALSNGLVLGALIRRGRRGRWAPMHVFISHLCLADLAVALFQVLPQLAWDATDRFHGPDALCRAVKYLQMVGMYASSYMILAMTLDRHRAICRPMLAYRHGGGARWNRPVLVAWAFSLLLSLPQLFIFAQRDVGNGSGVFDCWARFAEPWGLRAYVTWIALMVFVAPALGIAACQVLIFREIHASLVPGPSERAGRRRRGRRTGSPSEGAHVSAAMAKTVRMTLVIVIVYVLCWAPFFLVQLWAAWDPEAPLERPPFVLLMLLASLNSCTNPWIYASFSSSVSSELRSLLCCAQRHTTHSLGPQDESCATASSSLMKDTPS

For assay [3], the target named is T1, Vasopressin V1a receptor. In words: Tested for inhibition constant determined from vasopressin induced inositol phosphates accumulation performed on WRK1 cell line of V1a receptor subtype. In kind it is cell-based. An outline of the steps:
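WRK1 cells prelabeled 3 days with myo-[3H]inositol (2 μCi/mL), then serum-starved 30 min. Preincubated 15 min at 37 °C in PBS with 10 mM LiCl, 1 mg/mL BSA and analogue, then 3 nM AVP or vehicle for 6 min. Stopped with perchloric acid. Total inositol phosphates separated on Dowex. Ki act derived from the antagonism curves. At least three experiments in duplicate.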

For orientation: Ki means the equilibrium dissociation constant of an inhibitor or competing ligand from its target. A higher Ki goes with a looser hold on the target. Molecule `COc1ccc(C[C@@H](NC(=O)CCc2cccc(N=[N+]=[N-])c2)C(=O)N[C@@H](Cc2ccccc2)C(=O)N[C@@H](CCC(N)=O)C(=O)N[C@@H](CC(N)=O)C(=O)N[C@@H](CCCNC(=N)N)C(=O)N2CCC[C@H]2C(=O)N[C@@H](CCCNC(=N)N)C(=O)N[C@@H](Cc2ccc(O)cc2)C(N)=O)cc1` (stereo in doubt; 16) yielded a Ki at Vasopressin V1a receptor [1] of 0.16 nM. This lies in the sub-nanomolar range.

The term Kd denotes the concentration at which binding is half-saturated. Read a low Kd as higher affinity. Consider `COc1ccc(C[C@@H](NC(=O)CCc2cccc(N=[N+]=[N-])c2)C(=O)N[C@@H](Cc2ccccc2)C(=O)N[C@@H](CCC(N)=O)C(=O)N[C@@H](CC(N)=O)C(=O)N[C@@H](CCCNC(=N)N)C(=O)N2CCC[C@H]2C(=O)N[C@@H](CCCNC(=N)N)C(=O)N[C@@H](Cc2ccc(O)cc2)C(N)=O)cc1` (stereo in doubt; 21), for which the inhibition constant (Ki) at Vasopressin V1a receptor [1] stood at 0.27 nM; on Oxytocin receptor it was 1.4 nM; at Vasopressin V2 receptor, 16 nM; on Vasopressin V1a receptor [3], 0.13 nM. Besides, binding at Vasopressin V1a receptor [2] was put at a Kd of 0.054 nM.

For the molecule `COc1ccc(C[C@@H](NC(=O)CCc2ccc(N=[N+]=[N-])cc2)C(=O)N[C@@H](Cc2ccccc2)C(=O)N[C@@H](CCC(N)=O)C(=O)N[C@@H](CC(N)=O)C(=O)N[C@@H](CCCN=C(N)N)C(=O)N2CCC[C@H]2C(=O)N[C@@H](CCCN=C(N)N)C(=O)N[C@@H](Cc2ccc(O)cc2)C(N)=O)cc1` (stereo in doubt; 20), the inhibition constant Ki turned out to be 0.47 nM on Vasopressin V1a receptor [1], 37.7 nM on Oxytocin receptor, 1.6 nM on Vasopressin V2 receptor and 0.11 nM at Vasopressin V1a receptor [3]. For the same molecule, the affinity at Vasopressin V1a receptor [2], expressed as Kd, was 0.19 nM.

On Vasopressin V1a receptor [1], `COc1ccc(C[C@@H](NC(=O)c2cccc(N=[N+]=[N-])c2)C(=O)N[C@@H](Cc2ccccc2)C(=O)N[C@@H](CCC(N)=O)C(=O)N[C@@H](CC(N)=O)C(=O)N[C@@H](CCCN=C(N)N)C(=O)N2CCC[C@H]2C(=O)N[C@@H](CCCN=C(N)N)C(=O)N[C@@H](Cc2ccc(O)cc2)C(N)=O)cc1` displayed an inhibitory constant (Ki) of 17.8 nM. This counts as double-digit nanomolar.

Regarding `COc1ccc(C[C@@H](NC(=O)Cc2cccc(N=[N+]=[N-])c2)C(=O)N[C@@H](Cc2ccccc2)C(=O)N[C@@H](CCC(N)=O)C(=O)N[C@@H](CC(N)=O)C(=O)N[C@@H](CCCNC(=N)N)C(=O)N2CCC[C@H]2C(=O)N[C@@H](CCCNC(=N)N)C(=O)N[C@@H](Cc2ccc(O)cc2)C(N)=O)cc1` (stereo in doubt; 19), the Ki on Vasopressin V1a receptor [1] was determined as 1.1 nM; on Oxytocin receptor, 0.65 nM; at Vasopressin V2 receptor it was 10 nM; on Vasopressin V1a receptor [3] it was 0.24 nM.

In turn, `COc1ccc(C[C@@H](NC(=O)Cc2ccc(N=[N+]=[N-])cc2)C(=O)N[C@@H](Cc2ccccc2)C(=O)N[C@@H](CCC(N)=O)C(=O)N[C@@H](CC(N)=O)C(=O)N[C@@H](CCCNC(=N)N)C(=O)N2CCC[C@H]2C(=O)N[C@@H](CCCNC(=N)N)C(=O)N[C@@H](Cc2ccc(O)cc2)C(N)=O)cc1` (stereo in doubt; 13) registered an inhibition constant Ki on Vasopressin V1a receptor [1] of 0.12 nM.

Regarding `COc1ccc(C[C@@H](NC(=O)CCCc2ccc(N=[N+]=[N-])cc2)C(=O)N[C@@H](Cc2ccccc2)C(=O)N[C@@H](CCC(N)=O)C(=O)N[C@@H](CC(N)=O)C(=O)N[C@@H](CCCN=C(N)N)C(=O)N2CCC[C@H]2C(=O)N[C@@H](CCCN=C(N)N)C(=O)N[C@@H](Cc2ccc(O)cc2)C(N)=O)cc1` (stereo in doubt; 17), the Ki on Vasopressin V1a receptor [1] was 0.04 nM.

Regarding `COc1ccc(C[C@@H](NC(=O)CCc2ccc(N=[N+]=[N-])cc2)C(=O)N[C@@H](Cc2ccccc2)C(=O)N[C@@H](CCC(N)=O)C(=O)N[C@@H](CC(N)=O)C(=O)N[C@@H](CCCN=C(N)N)C(=O)N2CCC[C@H]2C(=O)N[C@@H](CCCN=C(N)N)C(=O)N[C@@H](Cc2ccc(O)cc2)C(N)=O)cc1` (stereo in doubt; 15), at Vasopressin V1a receptor [1], the Ki was 0.2 nM.

The molecule `COc1ccc(C[C@@H](NC(=O)CCCc2ccc(N=[N+]=[N-])cc2)C(=O)N[C@@H](Cc2ccccc2)C(=O)N[C@@H](CCC(N)=O)C(=O)N[C@@H](CC(N)=O)C(=O)N[C@@H](CCCN=C(N)N)C(=O)N2CCC[C@H]2C(=O)N[C@@H](CCCN=C(N)N)C(=O)N[C@@H](Cc2ccc(O)cc2)C(N)=O)cc1` (stereo in doubt; 22) returned a Ki at Oxytocin receptor of 18 nM.

`COc1ccc(C[C@@H](NC(=O)Cc2cccc(N=[N+]=[N-])c2)C(=O)N[C@@H](Cc2ccccc2)C(=O)N[C@@H](CCC(N)=O)C(=O)N[C@@H](CC(N)=O)C(=O)N[C@@H](CCCNC(=N)N)C(=O)N2CCC[C@H]2C(=O)N[C@@H](CCCNC(=N)N)C(=O)N[C@@H](Cc2ccc(O)cc2)C(N)=O)cc1` (stereo in doubt; 14) had a Ki on Vasopressin V1a receptor [1] of 0.31 nM. This counts as sub-nanomolar.

In the case of `COc1ccc(C[C@@H](NC(=O)Cc2ccc(N=[N+]=[N-])cc2)C(=O)N[C@@H](Cc2ccccc2)C(=O)N[C@@H](CCC(N)=O)C(=O)N[C@@H](CC(N)=O)C(=O)N[C@@H](CCCNC(=N)N)C(=O)N2CCC[C@H]2C(=O)N[C@@H](CCCNC(=N)N)C(=O)N[C@@H](Cc2ccc(O)cc2)C(N)=O)cc1` (stereo in doubt; 18), the Ki on Vasopressin V1a receptor [1] stood at 0.59 nM; at Oxytocin receptor, 4.8 nM; on Vasopressin V2 receptor, 8 nM; on Vasopressin V1a receptor [3], 0.2 nM. The molecule further returned a dissociation constant (Kd) at Vasopressin V1a receptor [2] of 0.15 nM.

The molecule `COc1ccc(C[C@@H](NC(=O)c2ccc(N=[N+]=[N-])cc2)C(=O)N[C@@H](Cc2ccccc2)C(=O)N[C@@H](CCC(N)=O)C(=O)N[C@@H](CC(N)=O)C(=O)N[C@@H](CCCNC(=N)N)C(=O)N2CCC[C@H]2C(=O)N[C@@H](CCCNC(=N)N)C(=O)N[C@@H](Cc2ccc(O)cc2)C(N)=O)cc1` showed an inhibition constant Ki on Vasopressin V1a receptor [1] of 20 nM.
